Reference: ChEMBL document CHEMBL1156515
Blank lines part the entries; values can stand above or below the molecule they belong to. Active and inactive are the calls of the source. No cut-off for these calls is given here.

Columns and labels:
Mus musculus [1] = species on record: Mus musculus; experiment: Effect on acetyl-CoA carboxylase phosphorylation in mouse embryonic fibroblasts expressing AMPK-alpha1+/+alpha2+/+ upto 300 uM after 4 hrs by Western blot
HeLa [2] = experiment: Effect on acetyl-CoA carboxylase phosphorylation in HeLa cells at 1 uM after 5 mins by densitometry; format: cell-based
Summary of the method: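 HeLa cells grown in MEM with 10% FBS, NEAA and antibiotics. Cells were exposed for 5 min, with or without 1 h STO-609 (10 µg/ml) pretreatment, then lysed in NP-40 buffer. Lysates (10-30 µg protein) were Western blotted for phospho-ACC with ECL detection, and densitometry was given in arbitrary units. Means ± SEM of duplicates, representative of 2 or more experiments.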

HeLa [3] = experiment: Effect on AMPK activation in HeLa cells at 1 uM after 5 mins by immunoprecipitate kinase assay; format: cell-based
Summary of the method: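 HeLa cells grown in Minimum Essential Eagle's Medium with 10% FBS, NEAA, penicillin and streptomycin. Cells were exposed for 5 min, with or without 1 h pretreatment with STO-609 (10 µg/ml). They were lysed in ice-cold NP-40 buffer, and AMPK activity was measured by immunoprecipitate kinase assay. Means ± SEM of duplicates, representative of 2 or more experiments.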

HeLa [4] = experiment: Effect on AMPK phosphorylation in HeLa cells at 100 uM after 1 hr by immunoprecipitate kinase assay; format: cell-based
Summary of the method: (§1)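 HeLa cells (MEM, 10% FBS, NEAA, penicillin/streptomycin) given 100 µM compound for 1 hr, with or without STO-609 (10 µg/ml) for 1 hr beforehand. Lysates in ice-cold NP-40 buffer; AMPK activity by immunoprecipitate kinase assay and Thr-172 phosphorylation by Western blot. Means ± SEM of duplicates, representative of 2 or more experiments.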

Mus musculus [5] = species on record: Mus musculus; experiment: Effect on acetyl-CoA carboxylase phosphorylation in LKB1-/-mouse longus muscle tissue at 100 uM by Western blot; format: tissue-based
Summary of the method: (§2)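 Extensor digitorum longus from overnight-fasted LKB1+/+ or muscle-specific LKB1−/− mice, mounted and incubated 1 hr at 37°C in KRB (pH 7.4, 2 mM pyruvate, gassed 95% O2/5% CO2) with compound (stock in DMSO); controls 0.1% DMSO. Muscles snap-frozen; lysates Western blotted for pT172 AMPK and pACC.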

Mus musculus [6] = species on record: Mus musculus; experiment: Effect on AMPK phosphorylation in wild type LKB1+/+ mouse longus muscle tissue at 2 mM uM by Western blot; format: tissue-based
Summary of the method: (§3)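 EDL muscle from fasted LKB1+/+ or muscle-LKB1−/− mice, incubated 1 hr at 37°C in KRB pH 7.4 with 2 mM pyruvate, gassed 95% O2/5% CO2, with 2 mM AICAR. Lysates immunoblotted with phospho-Thr172 AMPK and phospho-ACC antibodies; ECL bands quantified by CCD imaging.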

Mus musculus [7] = species on record: Mus musculus; experiment: Increase in acetyl-CoA carboxylase phosphorylation in TAK1+/+ mouse embryonic fibroblast at 100 uM after 1 hr by densitometry
Summary of the method: (§4)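 TAK1+/+ and TAK1−/− MEFs treated with 100 µM compound for 1 hr; lysates Western blotted and ACC phosphorylation quantified by densitometry in arbitrary units. Means ± SEM of duplicates, representative of 2 or more experiments.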

Mus musculus [8] = species on record: Mus musculus; experiment: Effect on acetyl-CoA carboxylase phosphorylation in mouse embryonic fibroblasts expressing AMPK-alpha1+/+alpha2+/+ upto 300 uM by Western blot
Summary of the method: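 MEFs from AMPKα1+/+/α2+/+ mice (DMEM, 10% FBS, NEAA, 1 mM pyruvate, antibiotics) given compound at graded concentrations up to 300 µM for 1 h. Lysates Western blotted for phospho- and total ACC, quantified by densitometry (arbitrary units). Means ± SEM of duplicates, representative of 2 or more experiments.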

Rattus norvegicus [9] = species on record: Rattus norvegicus; experiment: Effect on interaction between rat GST fused AMPK glycogen binding domain and glycogen at 5 uM
Summary of the method: (§5)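 β1 glycogen-binding domain (residues 65-182) fused to GST, expressed in E. coli BL21 and glutathione-purified. 2 µg incubated with bovine liver glycogen coupled to Sepharose in 50 mM Tris-HCl pH 7.5, 150 mM NaCl with compound. Load, supernatant and pellet anti-GST immunoblotted on infrared imager.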

HeLa [10] = experiment: Reduction of AMPK activation in HeLa cells at 100 uM after 1 hr in presence of STO-609 by immunoprecipitate kinase assay; format: cell-based
Summary of the method: as §1

[11] = target: 5'-AMP-activated protein kinase catalytic subunit alpha-1 (Rattus norvegicus) (UniProt P54645); experiment: Effect on GST fused rat AMPKalpha1 (1-333) kinase activation in presence of recombinant CaMKKbeta by Western blot
Summary of the method: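 GST fusions of rat AMPKα1 kinase domain, with or without the autoinhibitory region, made in bacteria and glutathione-Sepharose purified. Pre-incubated with MgATP with or without recombinant human CaMKKβ to phosphorylate Thr-172. Activity then measured with or without 1 µM compound, or samples Western blotted with anti-GST and anti-pT172.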

[12] = target: Serine/threonine-protein kinase pim-3 (Homo sapiens) (UniProt Q86V86); experiment: Inhibition of PIM3 at 10 uM
Summary of the method: (§6)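 Single-concentration selectivity screen at 10 µM across a 76-protein-kinase panel, assayed per earlier methods. Duplicate assays; activity expressed as % of no-compound control ± standard deviation.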

Rattus norvegicus [13] = species on record: Rattus norvegicus; experiment: Protection against dephosphorylation of rat AMPK incubated with protein phosphatase 2Calpha at 1 uM in presence of magnesium
Summary of the method: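 Purified rat liver AMPK incubated with recombinant protein phosphatase-2Cα (9 ng) plus 5 mM MgCl2 with or without 1 µM compound; remaining AMPK activity measured. Controls lacked Mg2+ or added 200 µM AMP.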

HeLa [14] = experiment: Reduction of acetyl-CoA carboxylase phosphorylation in HeLa cells at 100 uM after 1 hr in presence of STO-609 by densitometry; format: cell-based
Summary of the method: (§7)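 HeLa cells exposed to 100 µM compound for 1 hr, with or without a 1 hr pretreatment with STO-609 (10 µg/ml). Lysates Western blotted for phospho-ACC, quantified by densitometry in arbitrary units. Means ± SEM of duplicates; 2 or more experiments.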

Mus musculus [15] = species on record: Mus musculus; experiment: Effect on acetyl-CoA carboxylase phosphorylation in LKB1-/-mouse longus muscle tissue at 2 mM uM by Western blot; format: tissue-based
Summary of the method: as §3

Mus musculus [16] = species on record: Mus musculus; experiment: Increase in acetyl-CoA carboxylase phosphorylation in TAK1-/- mouse embryonic fibroblast at 100 uM after 1 hr by densitometry
Summary of the method: as §4

[17] = target: 5'-AMP-activated protein kinase catalytic subunit alpha-1 (Rattus norvegicus) (UniProt P54645); experiment: Activation of rat AMPK alpha-1-alpha-2beta-1-gamma-1 kinase upto 5 uM in presence of saturating concentration of 200 uM AMP
Mus musculus [18] = species on record: Mus musculus; experiment: Effect on acetyl-CoA carboxylase phosphorylation in wild type LKB1+/+ mouse longus muscle tissue at 100 uM by Western blot; format: tissue-based
Summary of the method: as §2

Hepatocyte = experiment: Effect on acetyl-CoA carboxylase phosphorylation in wild type AMPK expressing mouse AMPK-alpha1+/+alpha2+/+ primary hepatocytes upto 200 uM after 4 hrs by Western blot; format: cell-based
Summary of the method: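 Primary hepatocytes from AMPKα1+/+α2+/+ mice exposed to compound concentrations up to 200 µM for 4 hr. Lysates immunoblotted with phosphospecific and total ACC antibodies.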

Mus musculus [19] = species on record: Mus musculus; experiment: Effect on acetyl-CoA carboxylase phosphorylation in wild type LKB1+/+ mouse longus muscle tissue at 2 mM uM by Western blot; format: tissue-based
Summary of the method: as §3

Mus musculus [20] = species on record: Mus musculus; experiment: Effect on AMPK phosphorylation in LKB1-/- mouse longus muscle tissue at 2 mM uM by Western blot; format: tissue-based
Summary of the method: as §3

HeLa [21] = experiment: Effect on acetyl-CoA carboxylase phosphorylation in HeLa cells at 100 uM after 1 hr by densitometry; format: cell-based
Summary of the method: as §7

Mus musculus [22] = species on record: Mus musculus; experiment: Effect on AMPK phosphorylation in LKB1-/- mouse longus muscle tissue at 100 uM by Western blot; format: tissue-based
Summary of the method: as §2

Mus musculus [23] = species on record: Mus musculus; experiment: Effect on acetyl-CoA carboxylase phosphorylation in mouse embryonic fibroblasts expressing AMPK-alpha1+/+alpha2+/+ at 100 uM after 15 mins by Western blot
Mus musculus [24] = species on record: Mus musculus; experiment: Effect on AMPK phosphorylation in wild type LKB1+/+ mouse longus muscle tissue at 100 uM by Western blot; format: tissue-based
Summary of the method: as §2

HeLa [25] = experiment: Reduction of AMPK phosphorylation in HeLa cells at 100 uM after 1 hr in presence of STO-609 by immunoprecipitate kinase assay; format: cell-based
Summary of the method: as §1

[26] = target: Serine/threonine-protein kinase pim-1 (Homo sapiens) (UniProt P11309); experiment: Inhibition of PIM1 at 10 uM
Summary of the method: as §6

Mus musculus [27] = species on record: Mus musculus; experiment: Effect on acetyl-CoA carboxylase phosphorylation in mouse embryonic fibroblasts expressing AMPK-alpha1+/+alpha2+/+ at 100 uM upto1 hrs by Western blot
Rattus norvegicus [28] = species on record: Rattus norvegicus; experiment: Effect on GST fused rat AMPKalpha1 T172D mutant kinase
HeLa [29] = experiment: Effect on AMPK phosphorylation in HeLa cells at 100 uM after 1 hr by immunoprecipitate kinase assay
HeLa [30] = experiment: Effect on AMPK activation in HeLa cells at 100 uM after 1 hr by immunoprecipitate kinase assay; format: cell-based
Summary of the method: as §1

Rattus norvegicus [31] = species on record: Rattus norvegicus; experiment: Effect on interaction between rat GST fused AMPK glycogen binding domain and glycogen at 0.5 uM
Summary of the method: as §5

Sequence of 5'-AMP-activated protein kinase catalytic subunit alpha-1 (Rattus norvegicus) (P54645 whole entry, the tested form may be a part): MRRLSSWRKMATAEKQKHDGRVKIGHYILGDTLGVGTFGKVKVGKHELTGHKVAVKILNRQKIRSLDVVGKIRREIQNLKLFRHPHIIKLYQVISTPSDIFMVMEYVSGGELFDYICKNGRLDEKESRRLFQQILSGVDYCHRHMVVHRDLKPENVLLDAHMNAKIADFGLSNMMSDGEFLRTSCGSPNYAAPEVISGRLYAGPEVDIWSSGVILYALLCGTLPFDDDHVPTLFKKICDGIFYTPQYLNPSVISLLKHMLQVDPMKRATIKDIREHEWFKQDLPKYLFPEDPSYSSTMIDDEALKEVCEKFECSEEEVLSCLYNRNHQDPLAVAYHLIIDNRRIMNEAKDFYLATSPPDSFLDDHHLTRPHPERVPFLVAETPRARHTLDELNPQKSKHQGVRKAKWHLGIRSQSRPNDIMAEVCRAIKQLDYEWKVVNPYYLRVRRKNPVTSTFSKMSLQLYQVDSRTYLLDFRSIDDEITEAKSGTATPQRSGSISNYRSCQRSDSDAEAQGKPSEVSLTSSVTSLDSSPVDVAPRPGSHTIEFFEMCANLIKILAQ
Sequence of Serine/threonine-protein kinase pim-1 (Homo sapiens) (P11309 whole entry, looked up): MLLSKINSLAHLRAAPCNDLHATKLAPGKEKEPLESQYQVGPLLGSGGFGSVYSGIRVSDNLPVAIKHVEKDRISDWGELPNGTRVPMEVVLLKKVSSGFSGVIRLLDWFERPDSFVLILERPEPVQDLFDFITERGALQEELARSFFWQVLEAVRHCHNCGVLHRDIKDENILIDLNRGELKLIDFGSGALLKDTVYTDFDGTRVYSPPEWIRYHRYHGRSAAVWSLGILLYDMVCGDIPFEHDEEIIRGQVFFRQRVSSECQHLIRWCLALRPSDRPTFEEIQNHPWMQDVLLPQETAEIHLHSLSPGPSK

Compound: NC(=O)c1ncn([C@@H]2O[C@H](COP(=O)(O)O)[C@@H](O)[C@H]2O)c1N
Activity (Mus musculus [1]): Active

Compound: CC(O)[C@]1(C)CC[C@H]([C@]2(C)CC[C@@H](C[C@H](O)[C@H](C)[C@H](O)[C@H](C)/C=C/C[C@@H](C)C[C@@H](C)/C(O)=C/C(=O)[C@@H](C)C[C@@H](C)C[C@H](C)CCC(=O)O)O2)O1 (single isomer, unassigned)
Activity (HeLa [2]): Active
Activity (HeLa [3]): Active

Activity (Mus musculus [7]): Active
Activity (Mus musculus [8]): Active
Activity (Rattus norvegicus [9]): inactive
Activity [11]: inactive
inhibition [12]: > 50%
Activity (Rattus norvegicus [13]): Active
Activity (Mus musculus [16]): Active
Activity [17]: 1.4
Activity (Mus musculus [23]): Active
inhibition [26]: > 50%
Activity (Mus musculus [27]): Active
Activity (Rattus norvegicus [28]): inactive
Activity (Rattus norvegicus [31]): inactive
Compound: N#Cc1c(O)c2c(-c3ccc(-c4ccccc4O)cc3)csc2[nH]c1=O
Activity (HeLa [4]): Active
Activity (Mus musculus [5]): inactive
Activity (Mus musculus [6]): Active
Activity (HeLa [10]): Active
Activity (HeLa [14]): Active
Activity (Mus musculus [15]): inactive
Activity (Mus musculus [18]): Active
Activity (Hepatocyte): Active
Activity (Mus musculus [19]): Active
Activity (Mus musculus [20]): inactive
Activity (HeLa [21]): Active
Activity (Mus musculus [22]): inactive
Activity (Mus musculus [24]): Active
Activity (HeLa [25]): Active
Activity (HeLa [29]): Active
Activity (HeLa [30]): Active
